Results from ChEMBL document CHEMBL4257565, “A phenotypic approach to the discovery of compounds that promote non-amyloidogenic processing of the amyloid precursor protein: Toward a new profile of indirect β-secretase inhibitors” (Eur J Med Chem, 2018).
The source made the active and inactive calls. No cut-off for these calls is given here.

Experiments:
[1] = target: T1, Beta-secretase 1 (Homo sapiens, UniProt P56817); assay: Inhibition of BACE1 in human SH-SY5Y cells harboring wild type APP695 assessed as reduction in amyloid beta (1 to 40) level after 24 hrs by ELISA method; format: cell-based
Procedure, shortened: (§1)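 Aβ1-40 and Aβ1-42 levels were measured by ELISA in APPwt-expressing SH-SY5Y cells after compound treatment.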

[2] = target: T1, Beta-secretase 1; assay: Inhibition of BACE1 in human SH-SY5Y cells harboring wild type APP695 assessed as increase in AICD level at 3 uM by Western blot method relative to chloroquine; format: cell-based
Procedure, shortened: (§2)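 APP C-terminal fragments (αCTFs and AICD) were detected by Western blot and scored as band intensity. Compounds were tested at 1, 3 and 10 µM.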

[3] = target: T1, Beta-secretase 1; assay: Inhibition of BACE1 in human SH-SY5Y cells harboring wild type APP695 assessed as increase in alphaCTF level at 3 uM by Western blot method relative to chloroquine; format: cell-based; procedure, shortened: as §2
[4] = test system: Primary neuron; assay: Inhibition of autophagy in C57BL6 mouse primary neuronal cells assessed as increase in lipidation of LC3-1 to LC3-2 up to 5 uM after 24 hrs by DAPI staining based immunofluorescence assay; format: functional
Procedure, shortened: (§3)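 Autophagy markers were quantified against control: p62 expression and lipidation of LC3-I into LC3-II. Accumulation of p62- and LC3-positive vesicles was scored by immunofluorescence. This was done in SY5Y-APPwt cells and primary neurons.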

[5] = target: T1, Beta-secretase 1; assay: Inhibition of recombinant human BACE1 at 10 uM using Mca-S-E-[…]-L-D-AEF-R-K(Dnp)-R-R-NH2 as substrate after 60 mins by fluorescence assay relative to control
Procedure, shortened: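 BACE-1 enzymatic activity was followed by cleavage of the fluorogenic peptide Mca-S-E-V-N-L-D-AE-F-R-K(Dnp)-R-R-NH2.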

[6] = test system: SH-SY5Y; assay: Inhibition of autophagy in human SH-SY5Y cells harboring wild type APP695 assessed as increase in p62 expression up to 5 uM after 24 hrs by DAPI staining based immunofluorescence assay; format: functional, cell-based; procedure, shortened: as §3
[7] = target: Beta-secretase 1 (Mus musculus) (UniProt P56818); assay: Inhibition of BACE1 in C57BL6 mouse primary neuronal cells assessed as accumulation of AICD level up to 5 uM after 24 hrs by DAPI staining based immunofluorescence assay
[8] = target: T1, Beta-secretase 1; assay: Inhibition of BACE1 in human SH-SY5Y cells harboring wild type APP695 assessed as reduction in sAPPbeta level up to 5 uM after 24 hrs by DAPI staining based electro-chemiluminescence immunoassay; format: cell-based
[9] = test system: SH-SY5Y; assay: Cytotoxicity against human SH-SY5Y cells harboring wild type APP695 assessed as reduction in cell viability after 24 hrs by LDH assay; format: cell-based
[10] = target: T1, Beta-secretase 1; assay: Inhibition of BACE1 in human SH-SY5Y cells harboring wild type APP695 assessed as reduction in amyloid beta (1 to 40) level up to 5 uM after 24 hrs by ELISA; format: cell-based; procedure, shortened: as §1
[11] = Cytotoxicity against C57BL6 mouse primary neuronal cells assessed as reduction in cell viability after 24 hrs by LDH assay; format: cell-based; conditions: primary neuron
[12] = target: T1, Beta-secretase 1; assay: Inhibition of BACE1 in human SH-SY5Y cells harboring wild type APP695 assessed as accumulation of AICD level up to 5 uM after 24 hrs by ELISA; format: cell-based
[13] = test system: Primary neuron; assay: Inhibition of autophagy in C57BL6 mouse primary neuronal cells assessed as increase in p62 expression up to 5 uM after 24 hrs by DAPI staining based immunofluorescence assay; format: functional; procedure, shortened: as §3
[14] = target: T1, Beta-secretase 1; assay: Inhibition of BACE1 in human SH-SY5Y cells harboring wild type APP695 assessed as increase in mature APP level up to 5 uM after 24 hrs by ELISA; format: cell-based; conditions: in the assay text read “by Western blot” for “by ELISA”
Procedure, shortened: (§4)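 Full-length APP was resolved and detected with APP-C17 antiserum as two bands. The 110 kDa band is the immature, neosynthesized form and the 115 kDa band is the mature, glycosylated form. Both bands were quantified against the control condition. This was done in SH-SY5Y-APPwt cells and in primary neuronal cultures.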

[15] = test system: SH-SY5Y; assay: Inhibition of alpha secretase in human SH-SY5Y cells harboring wild type APP695 assessed as increase in sAPPalpha level up to 5 uM after 24 hrs by DAPI staining based electro-chemiluminescence immunoassay; format: cell-based
[16] = target: Beta-secretase 1 (Mus musculus) (UniProt P56818); assay: Inhibition of BACE1 in C57BL6 mouse primary neuronal cells assessed as accumulation of APP-CTF level up to 5 uM after 24 hrs by DAPI staining based immunofluorescence assay
[17] = target: T1, Beta-secretase 1; assay: Inhibition of BACE1 in human SH-SY5Y cells harboring wild type APP695 assessed as reduction in amyloid beta (1 to 42) level up to 5 uM after 24 hrs by ELISA; format: cell-based; procedure, shortened: as §1
[18] = test system: SH-SY5Y; assay: Inhibition of autophagy in human SH-SY5Y cells harboring wild type APP695 assessed as increase in lipidation of LC3-1 to LC3-2 up to 5 uM after 24 hrs by DAPI staining based immunofluorescence assay; format: functional, cell-based; procedure, shortened: as §3
[19] = target: T1, Beta-secretase 1; assay: Inhibition of BACE1 in human SH-SY5Y cells harboring wild type APP695 assessed as accumulation of APP-CTF level up to 5 uM after 24 hrs by ELISA; format: cell-based
[20] = target: Beta-secretase 1 (Mus musculus) (UniProt P56818); assay: Inhibition of BACE1 in C57BL6 mouse primary neuronal cells assessed as increase in mature APP level up to 5 uM after 24 hrs by DAPI staining based immunofluorescence assay relative to control
[21] = target: T1, Beta-secretase 1; assay: Inhibition of BACE1 in human SH-SY5Y cells harboring wild type APP695 assessed as increase in AICD level at 3 uM by Western blot method relative to untreated control; format: cell-based; procedure, shortened: as §2
[22] = test system: SH-SY5Y; assay: Inhibition of autophagy in human SH-SY5Y cells harboring wild type APP695 assessed as increase in p62 expression up to 5 uM after 24 hrs in presence of autophagic inhibitor BafA1 by DAPI staining based immunofluorescence assay; format: functional, cell-based
Procedure, shortened: (§5)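 Cells were co-treated with compound and the autophagic flux inhibitor bafilomycin A1. p62 and LC3 accumulation were then assessed in SY5Y-APPwt cells and primary neurons.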

[23] = test system: Primary neuron; assay: Inhibition of autophagy in C57BL6 mouse primary neuronal cells assessed as increase in lipidation of LC3-1 to LC3-2 up to 5 uM after 24 hrs in presence of autophagic inhibitor BafA1 by DAPI staining based immunofluorescence assay; format: functional; procedure, shortened: as §5
[24] = test system: Primary neuron; assay: Inhibition of autophagy in C57BL6 mouse primary neuronal cells assessed as increase in lipidation of LC3-1 to LC3-2 at 3 uM after 24 hrs by DAPI staining based immunofluorescence assay; format: functional; procedure, shortened: as §3
[25] = target: Beta-secretase 1 (Mus musculus) (UniProt P56818); assay: Inhibition of BACE1 in C57BL6 mouse primary neuronal cells assessed as increase in mature APP level at 3 to 5 uM after 24 hrs by DAPI staining based immunofluorescence assay relative to control; set-up: scale not given: the % may be the effect or the level left
[26] = test system: Primary neuron; assay: Inhibition of autophagy in C57BL6 mouse primary neuronal cells assessed as increase in p62 expression at 3 uM after 24 hrs by DAPI staining based immunofluorescence assay; format: functional; procedure, shortened: as §3
[27] = test system: Primary neuron; assay: Inhibition of autophagy in C57BL6 mouse primary neuronal cells assessed as increase in p62 expression up to 5 uM after 24 hrs in presence of autophagic inhibitor BafA1 by DAPI staining based immunofluorescence assay; format: functional; procedure, shortened: as §5
[28] = test system: SH-SY5Y; assay: Inhibition of autophagy in human SH-SY5Y cells harboring wild type APP695 assessed as increase in p62 expression at 5 uM after 24 hrs by DAPI staining based immunofluorescence assay relative to control; format: functional; set-up: scale not given: the % may be the effect or the level left; procedure, shortened: as §3
[29] = target: T1, Beta-secretase 1; assay: Inhibition of BACE1 in human SH-SY5Y cells harboring wild type APP695 assessed as increase in mature APP level at 5 uM after 24 hrs by ELISA relative to control; format: cell-based; set-up: scale not given: the % may be the effect or the level left; conditions: in the assay text read “by Western blot” for “by ELISA”; procedure, shortened: as §4
[30] = test system: SH-SY5Y; assay: Inhibition of autophagy in human SH-SY5Y cells harboring wild type APP695 assessed as increase in lipidation of LC3-1 to LC3-2 up to 5 uM after 24 hrs in presence of autophagic inhibitor BafA1 by DAPI staining based immunofluorescence assay; format: functional, cell-based; procedure, shortened: as §5
[31] = target: T1, Beta-secretase 1; assay: Inhibition of BACE1 in human SH-SY5Y cells harboring wild type APP695 assessed as increase in alphaCTF level at 3 uM by Western blot method relative to untreated control; format: cell-based; procedure, shortened: as §2
[32] = test system: SH-SY5Y; assay: Inhibition of autophagy in human SH-SY5Y cells harboring wild type APP695 assessed as increase in lipidation of LC3-1 to LC3-2 at 5 uM after 24 hrs by DAPI staining based immunofluorescence assay relative to control; format: functional; set-up: scale not given: the % may be the effect or the level left
Procedure, shortened: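 SY5Y-APPwt cells treated at 5 µM alongside untreated control. LC3-I to LC3-II lipidation quantified from western blot bands. LC3- and p62-positive vesicles scored inside cells by immunofluorescence.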

T1 sequence (P56817 whole entry): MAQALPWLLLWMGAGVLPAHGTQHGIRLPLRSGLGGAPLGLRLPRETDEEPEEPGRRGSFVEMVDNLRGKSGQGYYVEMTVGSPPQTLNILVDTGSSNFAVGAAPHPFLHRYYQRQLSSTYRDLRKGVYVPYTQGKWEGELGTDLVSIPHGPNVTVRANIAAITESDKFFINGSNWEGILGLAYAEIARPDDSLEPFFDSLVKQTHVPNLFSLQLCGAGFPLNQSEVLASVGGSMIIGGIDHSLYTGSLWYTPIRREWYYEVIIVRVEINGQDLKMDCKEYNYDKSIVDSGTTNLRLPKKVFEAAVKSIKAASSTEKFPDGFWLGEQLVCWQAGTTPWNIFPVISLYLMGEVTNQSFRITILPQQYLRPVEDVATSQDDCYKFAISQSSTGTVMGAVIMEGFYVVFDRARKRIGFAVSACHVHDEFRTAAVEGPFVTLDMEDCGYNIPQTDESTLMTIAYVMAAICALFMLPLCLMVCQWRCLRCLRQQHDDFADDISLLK
Beta-secretase 1 (Mus musculus), sequence (P56818 whole entry): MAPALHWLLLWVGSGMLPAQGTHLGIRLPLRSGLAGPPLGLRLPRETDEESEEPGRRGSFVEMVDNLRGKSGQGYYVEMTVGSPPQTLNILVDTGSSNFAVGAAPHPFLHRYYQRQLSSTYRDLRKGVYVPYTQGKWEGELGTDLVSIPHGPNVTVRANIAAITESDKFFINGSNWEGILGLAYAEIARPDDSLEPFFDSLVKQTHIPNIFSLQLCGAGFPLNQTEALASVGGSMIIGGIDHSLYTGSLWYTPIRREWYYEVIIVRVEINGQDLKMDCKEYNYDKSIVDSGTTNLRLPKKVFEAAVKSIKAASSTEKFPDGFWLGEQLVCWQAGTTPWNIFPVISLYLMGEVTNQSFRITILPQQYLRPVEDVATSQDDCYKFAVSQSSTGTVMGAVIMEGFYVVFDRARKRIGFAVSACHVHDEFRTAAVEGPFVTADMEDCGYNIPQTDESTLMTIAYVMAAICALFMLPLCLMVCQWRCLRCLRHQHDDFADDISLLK

Q: What does the source list for `c1ccc(-c2cccc(OCCN3CCCCC3)c2)cc1`?
A: IC50 [1]: 9100 nM; fold change (FC) [2]: 0.2; fold change (FC) [3]: 0.1

Q: What does the source list for `CN1CCN(Cc2ccccc2-c2ccc(NCCCN3CCCCC3)c(OCCN3CCCCC3)c2)CC1`?
A: IC50 [1]: 2600 nM; fold change (FC) [2]: 3.7; fold change (FC) [3]: 5.1

Q: For `CN(C)Cc1ccccc1-c1ccc(NCCCN2CCCCC2)cc1`, which IC50 [1] is on record?
A: 3900 nM

Q: What about the fold change (FC) [2] of the same molecule?
A: 0.8

Q: What about the fold change (FC) [3] of the same molecule?
A: 0.9

Q: For `CN(C)Cc1ccccc1-c1ccc(NCCN2CCCCC2)c(OCCCCN2CCCCC2)c1`, which fold change (FC) [2] is on record?
A: 4.8

Q: And the fold change (FC) [3]?
A: 4.4

Q: For `c1ccc(-c2ccc(NCCCN3CCCCC3)c(OCCN3CCCCC3)c2)c(CN2CCCCC2)c1`, which IC50 [1] is on record?
A: 2600 nM

Q: And the fold change (FC) [2]?
A: 2.7

Q: And the fold change (FC) [3]?
A: 4.3

Q: For `c1ccc(-c2ccc(NCCCN3CCCCC3)c(OCCN3CCCCC3)c2)c(CN2CCOCC2)c1`, which IC50 [1] is on record?
A: 2800 nM

Q: And the fold change (FC) [2]?
A: 1.7

Q: And the fold change (FC) [3]?
A: 3.1

Q: Which results are given for `CN(C)Cc1ccccc1-c1ccc(NCCCN2CCCCC2)c(OCCC2CCCCC2)c1`?
A: inhibition [4]: inactive; inhibition [5]: < 10%; inhibition [6]: inactive; inhibition [7]: inactive; inhibition [8]: Active; Activity [9]: Non-Toxic; inhibition [10]: Active; IC50 [1]: 2100 nM; Activity [11]: Non-Toxic; inhibition [12]: inactive; inhibition [13]: inactive; inhibition [14]: inactive; inhibition [15]: Active; fold change (FC) [2]: 0.1; fold change (FC) [3]: 0.1; inhibition [16]: inactive; inhibition [17]: Active; inhibition [18]: inactive; inhibition [19]: inactive; inhibition [20]: inactive

Q: Which results are given for `CN(C)Cc1ccccc1-c1ccc(NCCN2CCCCC2)c(OCCN2CCCCC2)c1`?
A: IC50 [1]: 1400 nM; fold change (FC) [2]: 4.8; fold change (FC) [3]: 5

Q: What does the source list for `CN(C)Cc1ccccc1-c1ccc(NCCCN2CCCCC2)c(OCCN2CCCCC2)c1`?
A: fold change (FC) [21]: 40; inhibition [5]: < 10%; inhibition [7]: Active; inhibition [8]: Active; Activity [9]: Non-Toxic; inhibition [22]: Active; inhibition [10]: Active; inhibition [23]: Active; inhibition [24]: Active; IC50 [1]: 2800 nM; Activity [11]: Non-Toxic; inhibition [12]: Active; Activity [25]: 130%; inhibition [26]: Active; inhibition [15]: Active; inhibition [27]: Active; Activity [28]: 476%; fold change (FC) [2]: 3.6; Activity [29]: 221%; fold change (FC) [3]: 6.4; inhibition [30]: Active; inhibition [16]: Active; inhibition [17]: Active; fold change (FC) [31]: 30; inhibition [19]: Active; Activity [32]: 591%

Q: With `c1ccc(-c2ccc(NCCCN3CCCCC3)c(OCCN3CCCCC3)c2)cc1` as the molecule, how does the IC50 [1] read?
A: 5200 nM

Q: What about the fold change (FC) [2] of the same molecule?
A: 2.1

Q: What about the fold change (FC) [3] of the same molecule?
A: 2.4
